From ChEMBL document CHEMBL2086294, “Kinetics and docking studies of two potential new inhibitors of the nucleoside hydrolase from Leishmania donovani” (Eur J Med Chem, 2012)
pIC50, pKi: −log10 of the molar value. Calls of active or inactive are those of the source. No cut-off for these calls is given here.

Legend:
Leishmania donovani [1] = assay: Ratio of inosine Km to compound Ki for Leishmania donovani recombinant nucleoside hydrolase
[2] = Inhibition of Leishmania donovani recombinant nucleoside hydrolase expressed in Escherichia coli DH5alpha coexpressing MBP using inosine as substrate by xanthine oxidase-coupled assay
Outline: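 MBP-fused enzyme (13 nM) with 0.3 mM inosine and xanthine oxidase (60 milliunits/mL) in 20 mM phosphate pH 8.0. Uric acid formation read at 293 nm, with at least six inhibitor concentrations. IC50 from nonlinear dose-response fit of % inhibition. Ki from five or six inhibitor concentrations at a substrate level near KM, converted with the Cheng–Prusoff equation.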

Leishmania donovani [3] = assay: Competitive inhibition of Leishmania donovani recombinant nucleoside hydrolase expressed in Escherichia coli DH5alpha coexpressing MBP using inosine as substrate by Lineweaver-Burk plot analysis
[4] = biological target: Xanthine dehydrogenase/oxidase (Homo sapiens, UniProt P47989); assay: Inhibition of xanthine oxidase using hypoxanthine as substrate by UV-Vis spectrophotometry
Sequence of Xanthine dehydrogenase/oxidase (P47989 whole entry): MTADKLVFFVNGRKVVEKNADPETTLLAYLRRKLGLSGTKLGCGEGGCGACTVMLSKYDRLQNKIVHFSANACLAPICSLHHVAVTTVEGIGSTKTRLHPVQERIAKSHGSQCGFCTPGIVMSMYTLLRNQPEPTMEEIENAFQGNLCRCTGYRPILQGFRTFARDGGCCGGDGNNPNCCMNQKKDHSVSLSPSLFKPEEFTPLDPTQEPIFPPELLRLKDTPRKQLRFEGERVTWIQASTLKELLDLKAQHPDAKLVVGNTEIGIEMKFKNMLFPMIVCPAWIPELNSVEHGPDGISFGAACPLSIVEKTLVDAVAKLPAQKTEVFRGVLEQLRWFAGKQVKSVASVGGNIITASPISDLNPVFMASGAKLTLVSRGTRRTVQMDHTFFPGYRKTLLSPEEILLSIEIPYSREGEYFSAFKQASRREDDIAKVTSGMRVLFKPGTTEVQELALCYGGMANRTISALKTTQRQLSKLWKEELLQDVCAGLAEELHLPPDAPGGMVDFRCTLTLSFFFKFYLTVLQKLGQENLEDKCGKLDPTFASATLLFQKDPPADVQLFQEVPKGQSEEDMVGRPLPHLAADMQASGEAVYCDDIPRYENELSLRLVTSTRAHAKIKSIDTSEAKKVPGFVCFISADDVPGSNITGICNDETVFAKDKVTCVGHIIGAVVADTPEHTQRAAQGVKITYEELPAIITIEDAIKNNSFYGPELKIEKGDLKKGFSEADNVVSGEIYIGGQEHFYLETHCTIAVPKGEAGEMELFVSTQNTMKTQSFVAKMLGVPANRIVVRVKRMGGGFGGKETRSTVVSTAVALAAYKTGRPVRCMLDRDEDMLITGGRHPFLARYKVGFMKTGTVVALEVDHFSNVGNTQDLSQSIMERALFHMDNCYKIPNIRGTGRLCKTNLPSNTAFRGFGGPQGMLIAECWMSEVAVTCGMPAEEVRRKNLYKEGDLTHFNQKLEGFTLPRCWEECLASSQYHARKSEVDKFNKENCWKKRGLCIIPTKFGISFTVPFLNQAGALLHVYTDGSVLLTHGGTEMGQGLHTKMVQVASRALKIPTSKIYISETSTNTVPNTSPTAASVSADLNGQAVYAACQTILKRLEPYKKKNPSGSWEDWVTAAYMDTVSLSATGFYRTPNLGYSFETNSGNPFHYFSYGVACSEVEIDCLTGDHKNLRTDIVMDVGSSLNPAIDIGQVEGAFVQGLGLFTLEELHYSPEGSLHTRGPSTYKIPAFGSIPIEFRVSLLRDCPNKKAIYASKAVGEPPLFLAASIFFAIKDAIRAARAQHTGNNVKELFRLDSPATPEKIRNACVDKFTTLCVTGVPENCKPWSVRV
Outline: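 Control with xanthine oxidase and hypoxanthine: uric acid formation followed spectrophotometrically, with and without test compound.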

Leishmania donovani [5] = assay: Activity of Leishmania donovani recombinant nucleoside hydrolase expressed in Escherichia coli DH5alpha coexpressing MBP
Outline: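 LdNH fused to MBP, expressed from pMAL-c2-NH36 in E. coli DH5α (IPTG 0.3 mM, 2 h) and amylose-purified. Inosine hydrolysis coupled to excess xanthine oxidase (60 milliunits/mL) converting hypoxanthine to uric acid, read at 293 nm. 13 nM enzyme, inosine 0.3–3.0 KM, 20 mM phosphate pH 8.0, room temperature, triplicate. KM and Vmax from nonlinear Michaelis–Menten fit of initial velocities.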

| SMILES | Ratio (Leishmania donovani [1]) | pIC50 [2] | pKi [2] | inhibition (Leishmania donovani [3]) | inhibition (INH) [4] | Km (Leishmania donovani [5]) [µM] |
| --- | --- | --- | --- | --- | --- | --- |
| O=C(O)c1cn([C@@H]2O[C@H](CO)[C@@H](O)[C@H]2O)c2ccc(F)cc2c1=O | 26 | 4.54 | 4.77 | Active | Not Active | – |
| O=c1[nH]cnc2c1ncn2[C@@H]1O[C@H](CO)[C@@H](O)[C@H]1O | – | – | – | – | – | 434 |
| O=C(O)c1cn([C@@H]2O[C@H](CO)[C@@H](O)[C@H]2O)c2ccc(Cl)cc2c1=O | 270 | 5.58 | 5.80 | Active | Not Active | – |
